Rows were chosen to be rich in hits. Some 4.9% of all compounds tested hit in one or more screens of this group.
Hep lipid drop – hepatic lipid droplet formation modulation; 240,000 tested, 0.4% active; inhibition, % at 6.5 µM; AML12 mouse hepatocytes, oleate lipid droplets, BODIPY imaging;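 active = lipid droplet intensity inhibited by at least 50%, with more than 500 cells counted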
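Assay system: AML12 hepatocytes (mouse); Probe or stimulus: oleic acid at 100 µM to induce lipid droplet formation; Dosing: compound at 6.5 µM only; Schedule: compound with oleate, overnight; Detection: fluorescence imaging, 20x objective, two fields per well; Measure: % inhibition of lipid droplet signal.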
HSF1 inh – HSF1 inhibition; NIH3T3-HGL HSE-luciferase, MG132-induced, luminescence 8 h; stronger effect = lower value; 300,000 tested, 0.77% active; activity change, negative = inhibition, % at 7.5 µM (by protocol);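 active = more than half of replicate wells show activity change below -50%, luminescence cut by over half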;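 note: luciferase reports HSF-1 transcriptional activity via heat shock element; 0% = median of DMSO wells and -100% = zero luminescence signal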
HSF-1 act – increases HSF-1 driven luciferase reporter signal; NIH3T3-HGL HSF-1 luciferase reporter, MG132, 8 h; 100% = twice DMSO control signal; activation, % at 9 µM; 300,000 tested, 1.7% active;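 active = mean replicate activation of at least 50% with a set share of replicates each reaching 50%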;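 note: 0% = median of the neutral control wells and 100% = twice that signal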
CHT PAM – allosteric activators of human choline transporter CHT | CHT-expressing cells, membrane potential dye, choline EC20; stronger effect = higher value; LV-AA mutant CHT in HEK293 cells | B-score at 10 µM | 310,000 tested, 0.49% active | AID 488977;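 active = initial fluorescence not abnormally high and integrated response B-score, plate-corrected, over 3 SD above library mean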
Target sequence (Q9GZV3 whole entry, looked up): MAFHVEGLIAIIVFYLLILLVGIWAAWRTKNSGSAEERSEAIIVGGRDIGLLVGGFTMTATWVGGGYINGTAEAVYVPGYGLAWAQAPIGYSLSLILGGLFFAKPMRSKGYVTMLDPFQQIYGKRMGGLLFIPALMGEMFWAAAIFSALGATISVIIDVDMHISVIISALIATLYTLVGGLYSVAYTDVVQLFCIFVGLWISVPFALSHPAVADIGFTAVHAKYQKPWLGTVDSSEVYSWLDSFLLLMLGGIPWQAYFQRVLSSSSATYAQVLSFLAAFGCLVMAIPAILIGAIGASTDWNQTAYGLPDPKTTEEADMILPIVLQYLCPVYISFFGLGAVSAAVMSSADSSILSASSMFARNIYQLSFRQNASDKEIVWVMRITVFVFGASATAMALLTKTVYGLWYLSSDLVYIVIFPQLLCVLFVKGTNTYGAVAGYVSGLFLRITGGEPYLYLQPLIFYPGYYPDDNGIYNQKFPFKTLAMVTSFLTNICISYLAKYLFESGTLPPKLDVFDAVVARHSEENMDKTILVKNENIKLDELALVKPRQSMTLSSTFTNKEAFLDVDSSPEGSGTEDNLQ
PHOSPHO1 block – blocks human PHOSPHO1 phosphatase activity | recombinant PHOSPHO1, absorbance phosphatase assay | inhibition, % at 13.3 µM | 290,000 tested, 1.1% active; in the data active = inhibition above about 60%
CHT block – human CHT choline transport inhibition | 310,000 tested, 0.86% active | Q9GZV3 | B-score at 10 µM | CHT-expressing cells, membrane potential dye, choline response; stronger effect = lower value;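 active = B-score over 3 SD under the library average, and starting fluorescence ratio not unusually high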;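 note: choline stimulus applied at its EC90 after an EC20 pre-addition; B-score computed on integrated fluorescence ratio after choline addition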
CHT act confirm – human CHT activation, confirmatory screen. shares compounds with CHT PAM. CHT-expressing cells, membrane potential dye fluorescence (FDSS); % of choline EC20–EC90 response window; HEK293 expressing CHT LV-AA mutant; choline added at its EC20. activation, % at 10 µM. 2,500 tested, 91% active. AID 504833;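 active = primary screen active, with duplicate mean activation above negative control mean plus 3 SD, cut at about 11% in these data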
HEK293 MP dye – CHT activator counter-screen hit in parental HEK293 cells | shares compounds with CHT PAM | membrane potential dye fluorescence (FDSS); measured after EC20 choline addition | ratio readout change at 10 µM, hits read low | 2,500 tested, 62% active;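 active = duplicate-averaged ratio beyond 3 SD from buffer wells, up or down, though filed actives are nearly all decreases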
An asterisk follows results filed as active; i = inactive; · = no result given.

SMILES	Hep lipid drop	HSF1 inh	HSF-1 act	CHT PAM	PHOSPHO1 block	CHT block	CHT act confirm	HEK293 MP dye
Cc1cc(C)cc(C(=O)Nc2c3c(nn2C(C)(C)C)CS(=O)(=O)C3)c1	-5	4	36	i	34	i	·	·
CC(=O)Oc1ccccc1/C=C/c1ccc2ccccc2[n+]1C	-32	-6	-6	6.9*	-2	i	48*	-42*
CC(c1ccccc1)N(CCC(c1ccccc1)C1CCOC(C)(C)C1)C(=O)c1ccco1 (configuration not stated)	30	2	3	6.4*	-4	i	34*	i
CCN1CCN(c2nc3c(C)cccn3c(=O)c2/C=C(\C#N)C(=O)NCCCOC)CC1	2	0	7	7.5*	20	i	50*	-60*
CNC(=S)NCc1ccc(Cl)cc1	·	3	33	i	·	i	·	·
Fc1ccc(Cn2nnnc2C(c2cccs2)N2CCN(C3CCCCC3)CC2)cc1 (configuration not stated)	-1	9	6	i	18	i	40*	-25*
COC(=O)CCCC1=CC2=C(c3ccccc3)C(=O)C(C)(OC(=O)C3CCCC3)C(=O)C2=CN1C1CC1 (configuration not stated)	-18	8	11	10*	26	i	0	i
CCCCn1c(SCc2nc3ccccc3s2)nc2ccccc2c1=O	-36	14	39	i	17	i	·	·
CN1CCN(Cc2nc3ccccc3c(=O)n2Cc2nc(-c3ccccc3F)cs2)CC1	26	6	-5	8.2*	-12	i	30*	i
CCN(CC)S(=O)(=O)c1ccc(NC(=O)c2cc(=O)[nH]c3ccccc23)cc1	-8	-1	-1	i	-29	i	·	·
Cc1cc(NC(=O)c2cnn3cccnc23)no1	17	9	36	7.7*	-4	i	63*	-54*
Clc1ccc2c(N3CCOCC3)ccnc2c1	-7	0	22	i	15	i	50*	-50*
COc1cc(-c2nnc(SCC(=O)/C(C#N)=C(\C)N)o2)cc(OC)c1OC	·	3	8	i	27	i	4	-23*
C=CCNC(=O)/C(=C\C=C\c1ccccc1)NC(=O)c1ccc(OCCCC)cc1	·	8	8	i	-14	i	·	·
COc1ccc(NS(=O)(=O)c2cccc(-c3nnc4n3CCCCC4)c2)cc1	·	-32	-49	i	20	i	18*	i
COC(=O)[C@H]1[C@@H](C)N(CCc2cc(OC)c(OC)c(OC)c2)C(=O)N[C@H]1c1ccccc1	·	-1	-8	i	·	i	·	·
COc1ccc(CNC(=O)C2CCCN2S(=O)(=O)c2ccc(Cl)cc2)cc1 (configuration not stated)	-6	1	16	i	-6	i	·	·
O=C(OCc1c(F)cccc1Cl)c1cc([N+](=O)[O-])ccc1N1CCOCC1	·	9	15	i	·	i	·	·
OCC1(Cc2ccccc2)CCCN(Cc2cn[nH]c2-c2ccccc2)C1 (configuration not stated)	-21	4	12	i	32	i	·	·
CCCCC[n+]1cccc2c3ccccc3ccc21	-6	-25	-27	7.5*	59	i	47*	-74*
CC(C)CN1CCC(=O)N([C@H](CSc2ccccc2)Cc2ccccc2)CC1	-36	1	1	13*	4	i	42*	i
